Experiments:
[1] = Antioxidant activity assessed as trolox equivalent of ABTS radical scavenging activity by spectrophotometry; assay type: functional
In short: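 ABTS radical monocation, preformed, scavenging read spectrophotometrically. Samples were diluted in MeOH to 0.3, 0.5, 1.0, 1.5 and 2.0 mM. 10 µL of sample or Trolox standard was added to 1.0 mL diluted ABTS, with MeOH as control. % inhibition of A734 vs control was taken 1 min after mixing, in triplicate. Value = Trolox concentration matching the inhibition of 1 mM compound.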

[2] = Antioxidant activity assessed as trolox equivalent of free radical scavenging activity by chemiluminescence assay; assay type: functional
In short: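 Measures inhibition of p-iodophenol-enhanced chemiluminescence from a horseradish peroxidase/perborate/luminol system. Signal reagent was made by dissolving tablets (luminol, p-iodophenol enhancer, perborate oxidant) in assay buffer. Trolox served as reference antioxidant, and activity is expressed in Trolox-equivalent mM.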

Structure (SMILES)	Activity [1] [mM]	Activity [2] [mM]
CC(C)=CCC/C(C)=C/Cc1c(O)cc(O)c(C(=O)CC(C)C)c1O	1.1	0.96
C=C(C)[C@H]1C[C@H](c2c(O)cc3oc4c(O)c(O)ccc4c(=O)c3c2O)C(C)(C)C1	2.75	1.78
O=c1c(O)c(-c2ccc(O)c(O)c2)oc2cc(O)cc(O)c12	3.33	3.09
O=C(c1ccccc1)c1cc(O)c([C@@H]2O[C@H](CO)[C@@H](O)[C@H](O)[C@H]2O)c(O)c1	1.93	1.24
C=C(C)[C@H]1C[C@H](c2c(O)cc3oc4c(O)cccc4c(=O)c3c2O)C(C)(C)C1	2.92	1.94
C[C@@H]1O[C@@H](OC[C@H]2O[C@@H](Oc3c(-c4ccc(O)c(O)c4)oc4cc(O)cc(O)c4c3=O)[C@H](O)[C@@H](O)[C@@H]2O)[C@H](O)[C@H](O)[C@H]1O	2.78	2.54

Source: ChEMBL document CHEMBL1151210, “Antioxidative constituents from the leaves of Hypericum styphelioides” (J Nat Prod, 2004)
